Reference: ChEMBL document CHEMBL1156160, “The introduction of P4 substituted 1-methylcyclohexyl groups into Boceprevir: a change in direction in the search for a second generation HCV NS3 protease inhibitor” (Bioorg Med Chem Lett, 2010)

Legend:
[1] = Inhibition of HCV NS4A tagged recombinant single chain NS3 protease after 15 mins; set-up: species or system Hepacivirus hominis
[2] = Selectivity for HCV NS3 protease over human neutrophil elastase
Summary of the method: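 Ratio of inhibitory activity against human neutrophil elastase to that against HCV protease (HNE/HCV), taken as selectivity. HCV activity was from a continuous protease assay using NS4A-tethered single-chain NS3 serine protease, giving Ki* as the equilibrium constant for reversible covalent binding of the electrophilic ketone to the active-site serine. Compounds were tested as P1-epimer diastereomer mixtures.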

Hepatitis C virus = assay: Antiviral activity against HCV in human hepatoma cells assessed as inhibition of RNA replication by replicon assay; assay type: functional, Hepacivirus hominis

| Ki [1] | Ratio [2] | EC90 (Hepatitis C virus) | Compound |
| --- | --- | --- | --- |
| 280 nM | – | – | C=CCNC(=O)C(=O)C(CCC)NC(=O)[C@@H]1[C@@H]2[C@H](CN1C(=O)[C@@H](NC(=O)NC(C)(C)C)C1CCCCC1)C2(C)C (stereo partly drawn) |
| 11 nM | 1170 | 400 nM | CC(C)(C)[C@H](NC(=O)NC1(C(O)c2ccccc2)CCCCC1)C(=O)N1C[C@H]2[C@@H]([C@H]1C(=O)NC(CC1CC1)C(=O)C(N)=O)C2(C)C (stereo partly drawn) |
| 11 nM | 2600 | 400 nM | CC(c1ccccc1)C1(NC(=O)N[C@H](C(=O)N2C[C@H]3[C@@H]([C@H]2C(=O)NC(CC2CC2)C(=O)C(N)=O)C3(C)C)C(C)(C)C)CCCCC1 (stereo partly drawn) |
| 10 nM | 260 | 400 nM | Cc1cc(S(=O)(=O)CC2(NC(=O)N[C@H](C(=O)N3C[C@H]4[C@@H]([C@H]3C(=O)NC(CC3CC3)C(=O)C(N)=O)C4(C)C)C(C)(C)C)CCCCC2)co1 (stereo partly drawn) |
| 25 nM | 200 | 400 nM | CC(C)(C)[C@H](NC(=O)NC1(Cc2cccnc2)CCCCC1)C(=O)N1C[C@H]2[C@@H]([C@H]1C(=O)NC(CC1CC1)C(=O)C(N)=O)C2(C)C (stereo partly drawn) |
| 12 nM | 395 | 85 nM | CC(C)(C)[C@H](NC(=O)NC1(Cc2ccccc2)CCCCC1)C(=O)N1C[C@H]2[C@@H]([C@H]1C(=O)NC(CC1CC1)C(=O)C(N)=O)C2(C)C (stereo partly drawn) |
| 140 nM | – | – | CC(C)(C)[C@H](NC(=O)NC1(CN)CCCC1)C(=O)N1C[C@H]2[C@@H]([C@H]1C(=O)NC(CC1CC1)C(=O)C(N)=O)C2(C)C (stereo partly drawn) |
| 3 nM | – | 80 nM | CC(C)(C)[C@H](NC(=O)NC1(CS(=O)(=O)C(C)(C)C)CCCCC1)C(=O)N1C[C@H]2[C@@H]([C@H]1C(=O)NC(CC1CCC1)C(=O)C(N)=O)C2(C)C (stereo partly drawn) |
| 11 nM | – | 100 nM | CC(C)(C)[C@H](NC(=O)NC1(Cc2ccco2)CCCCC1)C(=O)N1C[C@H]2[C@@H]([C@H]1C(=O)NC(CC1CC1)C(=O)C(N)=O)C2(C)C (stereo partly drawn) |
| 3 nM | – | 100 nM | CC(C)(C)[C@H](NC(=O)NC1(CS(=O)(=O)c2ccccc2)CCCCC1)C(=O)N1C[C@H]2[C@@H]([C@H]1C(=O)NC(CC1CC1)C(=O)C(N)=O)C2(C)C (stereo partly drawn) |
| 5 nM | 1200 | 90 nM | CCS(=O)(=O)CC1(NC(=O)N[C@H](C(=O)N2C[C@H]3[C@@H]([C@H]2C(=O)NC(CC2CCC2)C(=O)C(N)=O)C3(C)C)C(C)(C)C)CCCCC1 (stereo partly drawn) |
| 9 nM | 1100 | 200 nM | CC(C)(C)[C@H](NC(=O)NC1(CS(=O)(=O)c2ccccc2)CCCCC1)C(=O)N1C[C@H]2[C@@H]([C@H]1C(=O)NC(CC1CCC1)C(=O)C(N)=O)C2(C)C (stereo partly drawn) |
| 5 nM | 90 | 400 nM | CC(C)(C)[C@H](NC(=O)NC1(CS(=O)(=O)Cc2ccccc2)CCCCC1)C(=O)N1C[C@H]2[C@@H]([C@H]1C(=O)NC(CC1CC1)C(=O)C(N)=O)C2(C)C (stereo partly drawn) |
| 10 nM | 1570 | 300 nM | CC(C)(C)[C@H](NC(=O)NC1(CS(=O)(=O)c2ccccn2)CCCCC1)C(=O)N1C[C@H]2[C@@H]([C@H]1C(=O)NC(CC1CCC1)C(=O)C(N)=O)C2(C)C (stereo partly drawn) |
| 30 nM | 260 | 400 nM | CC(C)(C)[C@H](NC(=O)NC1(Cc2ccc(O)cc2)CCCCC1)C(=O)N1C[C@H]2[C@@H]([C@H]1C(=O)NC(CC1CC1)C(=O)C(N)=O)C2(C)C (stereo partly drawn) |
| 11 nM | 290 | 400 nM | CCS(=O)(=O)CC1(NC(=O)N[C@H](C(=O)N2C[C@H]3[C@@H]([C@H]2C(=O)NC(CC2CC2)C(=O)C(N)=O)C3(C)C)C(C)(C)C)CCCCC1 (stereo partly drawn) |
| 9 nM | – | 70 nM | CC(C)(C)[C@H](NC(=O)NC1(Cc2cccc(O)c2)CCCCC1)C(=O)N1C[C@H]2[C@@H]([C@H]1C(=O)NC(CC1CC1)C(=O)C(N)=O)C2(C)C (stereo partly drawn) |
| 24 nM | 130 | 300 nM | CC(C)(C)[C@H](NC(=O)NC1(Cc2ccccc2)CCCC1)C(=O)N1C[C@H]2[C@@H]([C@H]1C(=O)NC(CC1CC1)C(=O)C(N)=O)C2(C)C (stereo partly drawn) |
| 47 nM | 320 | 400 nM | CC(C)(C)[C@H](NC(=O)NC1(c2ccccc2)CCCCC1)C(=O)N1C[C@H]2[C@@H]([C@H]1C(=O)NC(CC1CC1)C(=O)C(N)=O)C2(C)C (stereo partly drawn) |
| 12 nM | – | 100 nM | CC(C)(C)[C@H](NC(=O)NC1(CS(=O)(=O)C(C)(C)C)CCCCC1)C(=O)N1C[C@H]2[C@@H]([C@H]1C(=O)NC(CC1CC1)C(=O)C(N)=O)C2(C)C (stereo partly drawn) |
| 15 nM | – | > 1000 nM | CC(C)(C)[C@H](NC(=O)NC1(CO)CCCC1)C(=O)N1C[C@H]2[C@@H]([C@H]1C(=O)NC(CC1CC1)C(=O)C(N)=O)C2(C)C (stereo partly drawn) |

| Ki [1] | Ratio [2] | EC90 (Hepatitis C virus) | Compound |
| --- | --- | --- | --- |
| 300 nM | – | – | CC(C)(C)[C@H](NC(=O)NC1(Cc2ccc3ccccc3c2)CCCCC1)C(=O)N1C[C@H]2[C@@H]([C@H]1C(=O)NC(CC1CC1)C(=O)C(N)=O)C2(C)C (stereo partly drawn) |
| 15 nM | 155 | 250 nM | CC1(NC(=O)N[C@H](C(=O)N2C[C@H]3[C@@H]([C@H]2C(=O)NC(CC2CC2)C(=O)C(N)=O)C3(C)C)C(C)(C)C)CCCCCC1 (stereo partly drawn) |
| 100 nM | – | – | CCCC(NC(=O)[C@@H]1[C@@H]2[C@H](CN1C(=O)[C@@H](NC(=O)NC(C)(C)C)C1CCCCC1)C2(C)C)C(=O)C(N)=O (stereo partly drawn) |
| 11 nM | 620 | 200 nM | CC(C)(C)[C@H](NC(=O)NC1(Cc2nccs2)CCCCC1)C(=O)N1C[C@H]2[C@@H]([C@H]1C(=O)NC(CC1CC1)C(=O)C(N)=O)C2(C)C (stereo partly drawn) |
| 100 nM | 230 | 2000 nM | CC(C)(C)[C@H](NC(=O)NC1(C(=O)c2ccccc2)CCCCC1)C(=O)N1C[C@H]2[C@@H]([C@H]1C(=O)NC(CC1CC1)C(=O)C(N)=O)C2(C)C (stereo partly drawn) |
| 9 nM | 470 | 200 nM | CC(C)(C)[C@H](NC(=O)NC1(Cc2cccs2)CCCCC1)C(=O)N1C[C@H]2[C@@H]([C@H]1C(=O)NC(CC1CC1)C(=O)C(N)=O)C2(C)C (stereo partly drawn) |
| 4 nM | 200 | 500 nM | CC(C)(C)[C@H](NC(=O)NC1(CS(=O)(=O)Cc2ccco2)CCCCC1)C(=O)N1C[C@H]2[C@@H]([C@H]1C(=O)NC(CC1CC1)C(=O)C(N)=O)C2(C)C (stereo partly drawn) |
| 6 nM | 200 | 1000 nM | CC(C)(C)[C@H](NC(=O)NC1(CS(=O)(=O)c2cccc(O)c2)CCCCC1)C(=O)N1C[C@H]2[C@@H]([C@H]1C(=O)NC(CC1CC1)C(=O)C(N)=O)C2(C)C (stereo partly drawn) |
| 4 nM | 2400 | 500 nM | CC(C)(C)[C@H](NC(=O)NC1(CS(C)(=O)=O)CCCCC1)C(=O)N1C[C@H]2[C@@H]([C@H]1C(=O)NC(CC1CCC1)C(=O)C(N)=O)C2(C)C (stereo partly drawn) |
| 19 nM | 440 | 150 nM | CC(C)(C)[C@H](NC(=O)NC1(Cc2ccccc2O)CCCCC1)C(=O)N1C[C@H]2[C@@H]([C@H]1C(=O)NC(CC1CC1)C(=O)C(N)=O)C2(C)C (stereo partly drawn) |
| 7 nM | – | 180 nM | CC(C)(C)[C@H](NC(=O)NC1(Cc2ccccn2)CCCCC1)C(=O)N1C[C@H]2[C@@H]([C@H]1C(=O)NC(CC1CC1)C(=O)C(N)=O)C2(C)C (stereo partly drawn) |
| 2 nM | 460 | 300 nM | CC(C)(C)[C@H](NC(=O)NC1(CS(C)(=O)=O)CCCCC1)C(=O)N1C[C@H]2[C@@H]([C@H]1C(=O)NC(CC1CC1)C(=O)C(N)=O)C2(C)C (stereo partly drawn) |
| 39 nM | 250 | 300 nM | CC(C)(C)[C@H](NC(=O)NC1(Cc2ccncc2)CCCCC1)C(=O)N1C[C@H]2[C@@H]([C@H]1C(=O)NC(CC1CC1)C(=O)C(N)=O)C2(C)C (stereo partly drawn) |
| 16 nM | – | 250 nM | CC1(NC(=O)N[C@H](C(=O)N2C[C@H]3[C@@H]([C@H]2C(=O)NC(CC2CC2)C(=O)C(N)=O)C3(C)C)C(C)(C)C)CCCCC1 (stereo partly drawn) |
| 78 nM | 73 | 700 nM | CC(C)(C)[C@H](NC(=O)NC1(Cc2ccccc2)CCCCCC1)C(=O)N1C[C@H]2[C@@H]([C@H]1C(=O)NC(CC1CC1)C(=O)C(N)=O)C2(C)C (stereo partly drawn) |
| 24 nM | 110 | 200 nM | CC1(NC(=O)N[C@H](C(=O)N2C[C@H]3[C@@H]([C@H]2C(=O)NC(CC2CC2)C(=O)C(N)=O)C3(C)C)C(C)(C)C)CCC1 (stereo partly drawn) |
| 8 nM | 4100 | 200 nM | CC1(NC(=O)N[C@H](C(=O)N2C[C@H]3[C@@H]([C@H]2C(=O)NC(CC2CCC2)C(=O)C(N)=O)C3(C)C)C(C)(C)C)CCCCC1 (stereo partly drawn) |
| 20 nM | 1500 | 400 nM | CCC(c1ccccc1)C1(NC(=O)N[C@H](C(=O)N2C[C@H]3[C@@H]([C@H]2C(=O)NC(CC2CC2)C(=O)C(N)=O)C3(C)C)C(C)(C)C)CCCCC1 (stereo partly drawn) |
| 10 nM | – | 200 nM | CC1(NC(=O)N[C@H](C(=O)N2C[C@H]3[C@@H]([C@H]2C(=O)NC(CC2CC2)C(=O)C(N)=O)C3(C)C)C(C)(C)C)CCCC1 (stereo partly drawn) |
| 10 nM | – | 100 nM | CC(C)(C)[C@H](NC(=O)NC1(Cc2ccsc2)CCCCC1)C(=O)N1C[C@H]2[C@@H]([C@H]1C(=O)NC(CC1CC1)C(=O)C(N)=O)C2(C)C (stereo partly drawn) |
| 44 nM | 470 | 400 nM | CC(C)(C)[C@H](NC(=O)NC1(Cc2cccc3ccccc23)CCCCC1)C(=O)N1C[C@H]2[C@@H]([C@H]1C(=O)NC(CC1CC1)C(=O)C(N)=O)C2(C)C (stereo partly drawn) |
